In ChEMBL document CHEMBL1121543, “Synthesis of selenium-75 labeled tertiary diamines: new brain imaging agents” (J Med Chem, 1980):

Key:
Rattus norvegicus [1] = experiment: Organ distribution in rat blood 30 minutes after intravenous injection; type: ADME, organism-based; conditions: in vivo, 0.5 h
Summary of the method: (§1)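 Male Sprague-Dawley rats (220-300 g) given 0.2 mL Se-75 labeled compound (0.5-2.0 μCi) iv via femoral vein under light ether anesthesia; killed under ether by heart removal at set times; organs excised and counted in a well counter. Percent dose per organ from comparison with diluted aliquots of injected dose; blood and muscle totals assume 7% and 40% of body weight. Average of two or three rats, with range.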

Rattus norvegicus [2] = experiment: Organ distribution in rat muscle 2 minutes after intravenous injection; type: ADME, organism-based, Muscle tissue; conditions: in vivo; summary of the method: as §1
Rattus norvegicus [3] = experiment: Organ distribution in rat liver 2 hr after intravenous injection; type: ADME, organism-based; conditions: in vivo; summary of the method: as §1
Rattus norvegicus [4] = experiment: Organ distribution in rat heart 2 minutes after intravenous injection; type: ADME, organism-based; conditions: in vivo; summary of the method: as §1
Rattus norvegicus [5] = experiment: Organ distribution in rat brain 2 minutes after intravenous injection; type: ADME, organism-based; conditions: in vivo; summary of the method: as §1
Rattus norvegicus [6] = experiment: Organ distribution in rat heart 2 hr after intravenous injection; type: ADME, organism-based; conditions: in vivo; summary of the method: as §1
Rattus norvegicus [7] = experiment: Organ distribution in rat lung 2 hr after intravenous injection; type: ADME, organism-based; conditions: in vivo; summary of the method: as §1
Rattus norvegicus [8] = experiment: Organ distribution in rat brain 2 hr after intravenous injection; type: ADME, organism-based; conditions: in vivo; summary of the method: as §1
Rattus norvegicus [9] = experiment: Organ distribution in rat blood 2 minutes after intravenous injection; type: ADME, organism-based; conditions: in vivo; summary of the method: as §1
Rattus norvegicus [10] = experiment: Organ distribution in rat brain 30 minutes after intravenous injection; type: ADME, organism-based; conditions: in vivo, 0.5 h; summary of the method: as §1
Rattus norvegicus [11] = experiment: Organ distribution in rat liver 2 minutes after intravenous injection; type: ADME, organism-based; conditions: in vivo; summary of the method: as §1
Rattus norvegicus [12] = experiment: Organ distribution in rat blood 2 hr after intravenous injection; type: ADME, organism-based; conditions: in vivo; summary of the method: as §1
Rattus norvegicus [13] = experiment: Organ distribution in rat liver 30 minutes after intravenous injection; type: ADME, organism-based; conditions: in vivo, 0.5 h; summary of the method: as §1
Rattus norvegicus [14] = experiment: Organ distribution in rat lung 2 minutes after intravenous injection; type: ADME, organism-based; conditions: in vivo; summary of the method: as §1
Rattus norvegicus [15] = experiment: Organ distribution in rat lung 30 minutes after intravenous injection; type: ADME, organism-based; conditions: in vivo, 0.5 h; summary of the method: as §1
Rattus norvegicus [16] = experiment: Organ distribution in rat muscle 30 minutes after intravenous injection; type: ADME, organism-based, Muscle tissue; conditions: in vivo, 0.5 h; summary of the method: as §1
Rattus norvegicus [17] = experiment: Organ distribution in rat kidney 2 minutes after intravenous injection; type: ADME, organism-based; conditions: in vivo; summary of the method: as §1
Rattus norvegicus [18] = experiment: Organ distribution in rat kidney 30 minutes after intravenous injection; type: ADME, organism-based; conditions: in vivo, 0.5 h; summary of the method: as §1
Rattus norvegicus [19] = experiment: Organ distribution in rat heart 30 minutes after intravenous injection; type: ADME, organism-based; conditions: in vivo, 0.5 h; summary of the method: as §1
Rattus norvegicus [20] = experiment: Organ distribution in rat muscle 2 hr after intravenous injection; type: ADME, organism-based, Muscle tissue; conditions: in vivo; summary of the method: as §1
Rattus norvegicus [21] = experiment: Organ distribution in rat kidney 2 hr after intravenous injection; type: ADME, organism-based; conditions: in vivo; summary of the method: as §1
Rattus norvegicus [22] = experiment: Organ distribution in rat blood 30 min after intravenous injection; type: ADME, organism-based; conditions: in vivo, 0.5 h; summary of the method: as §1

Row | SMILES | Dose/organ (Rattus norvegicus [1]) [%] | Dose/organ (Rattus norvegicus [2]) [%] | Dose/organ (Rattus norvegicus [3]) [%] | Dose/organ (Rattus norvegicus [4]) [%] | Dose/organ (Rattus norvegicus [5]) [%] | Dose/organ (Rattus norvegicus [6]) [%] | Dose/organ (Rattus norvegicus [7]) [%] | Dose/organ (Rattus norvegicus [8]) [%] | Dose/organ (Rattus norvegicus [9]) [%] | Dose/organ (Rattus norvegicus [10]) [%] | Dose/organ (Rattus norvegicus [11]) [%] | Dose/organ (Rattus norvegicus [12]) [%] | Dose/organ (Rattus norvegicus [13]) [%] | Dose/organ (Rattus norvegicus [14]) [%] | Dose/organ (Rattus norvegicus [15]) [%] | Dose/organ (Rattus norvegicus [16]) [%] | Dose/organ (Rattus norvegicus [18]) [%] | Dose/organ (Rattus norvegicus [19]) [%] | Dose/organ (Rattus norvegicus [20]) [%] | Dose/organ (Rattus norvegicus [21]) [%] | also measured
1 | CC(C)N(CC[Se]CCN(C(C)C)C(C)C)C(C)C | 1.17 | 9.88 | 13.1 | 2.35 | 0.25 | 0.3 | 1.11 | 0.35 | 2.96 | 0.33 | 11.9 | 1.04 | 16 | 11.2 | 3.44 | 14.2 | 6.19 | 0.55 | 15 | 2.28 | Dose/organ (Rattus norvegicus [17]): 11.4%
2 | C[N+](C)(C)CC[Se]CC[N+](C)(C)C | 5.16 |  | 3.04 |  |  | 0.05 | 0.2 | 0.06 |  | 0.06 |  | 0.36 | 5.74 |  | 0.63 | 9.52 | 6.01 | 0.15 | 5.48 | 2.75 | 
3 | C1CCN(CC[Se]CCN2CCCCC2)CC1 | 0.87 | 7.39 | 15.9 | 3.04 | 1.09 | 0.19 | 0.85 | 1.63 | 4.58 | 1.49 | 12 | 0.65 | 14.3 | 20 | 2.83 | 13.4 | 9.21 | 0.89 | 12 | 2.89 | Dose/organ (Rattus norvegicus [17]): 7.14%
4 | C1CN(CC[Se]CCN2CCOCC2)CCO1 | 2.82 | 10.5 | 21.7 | 0.45 | 3.19 | 0.18 | 0.94 | 0.56 | 3.13 | 1.53 | 18.3 | 2.46 | 23.2 | 2.77 | 1.79 | 14.4 | 4.03 | 0.22 | 17.7 | 3.42 | Dose/organ (Rattus norvegicus [17]): 9.89%
5 | CN(C)CC[Se]CCN(C)C |  | 14.1 | 12.2 | 2.21 | 0.49 | 0.54 | 4.74 | 0.71 | 2.82 | 0.49 | 12.82 | 0.53 | 15.1 | 11.36 | 5.77 | 11.8 | 5.6 | 0.81 | 15.2 | 3.92 | Dose/organ (Rattus norvegicus [17]): 9.46%; Dose/organ (Rattus norvegicus [22]): 0.74%
